Screening data from PubChem BioAssay.
The list is not random: actives were taken first. Their share in the collection is about 2.4%.
ROMK primary: modulators of human ROMK potassium channel | actives 2% (n = 130,000) | B-score at 10 µM | Tet-inducible ROMK, thallium flux fluorescence; actives lie on both sides;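 active = signal ratio slope over the read window, or its plate-corrected B-score, at least 3 SD from the plate mean, either direction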;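 also: B-score of the F/F0 ratio slope over 7 to 12 s after thallium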
Target sequence (P48048 whole entry, looked up): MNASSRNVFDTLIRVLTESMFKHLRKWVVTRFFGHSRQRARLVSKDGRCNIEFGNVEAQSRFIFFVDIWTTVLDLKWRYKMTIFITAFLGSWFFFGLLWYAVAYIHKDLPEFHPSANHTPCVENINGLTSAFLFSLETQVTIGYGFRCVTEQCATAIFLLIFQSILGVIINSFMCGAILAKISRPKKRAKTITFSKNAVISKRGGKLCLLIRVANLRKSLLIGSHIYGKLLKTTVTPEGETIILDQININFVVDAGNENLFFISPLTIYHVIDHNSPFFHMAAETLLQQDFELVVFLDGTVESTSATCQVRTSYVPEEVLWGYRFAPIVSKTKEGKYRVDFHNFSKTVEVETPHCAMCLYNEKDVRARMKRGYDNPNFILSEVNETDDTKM
HSV augment: increases HSV replication in cells | HSV replication augmentation in cells, fold increase | maximum fold increase | actives 0.005% (n = 220,000) | AID 1956; in the data active = maximum fold increase above about 1.5; inconclusive = no clear call, values can overlap the other calls; tested in PC3 cells
b-catenin transl: beta-catenin nuclear translocation modulation; HeLa beta-catenin nuclear translocation, immunofluorescence imaging; nuclear translocation activity, % at 5 µM; actives 0.3% (n = 190,000); AID 1665;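 active = nuclear translocation activity above 50% at 5 µM, with a well cell count of 50 or more; inconclusive = wells under 50 cells across six images, flagged as toxic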;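 also: per-cell ratio of nuclear to cytoplasmic median beta-catenin stain intensity; plate controls were DMSO negative control for no effect and GSK-3 inhibitor IX positive control for full effect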
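Technique: fluorescence imaging of beta-catenin antibody stain plus DAPI / Material: human HeLa cell line / Incubation: compound treatment 24 h, 37°C, 5% CO2 / Read-out basis: % activation of per-cell nuclear versus cytoplasmic median beta-catenin signal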
Insulin prom inh: TRM-6 insulin promoter activity inhibition; TRM-6 cells (human fetal islet line), insulin promoter-eGFP reporter, imaging; reporter expression induced with tamoxifen; actives 0.9% (n = 130,000); inhibition, % at 2 µM;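 active = inhibition above the mean plus 3 SD, with well images judged a real hit on visual review, cut at about 60% in these data, passing the limit was not always enough; inconclusive = inhibition over the cutoff but images rejected on review; inactive = inhibition not above the cutoff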
MT stabilizer: stabilizes microtubules in HeLa cells | HeLa tubulin immunostaining HCS, 24 h; share of cells brighter than vehicle mean+2SD | % tubulin-high responders, % at 10 µM | actives 0.83% (n = 200,000) | AID 2205;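 active = plate Z-score above 3 for both tubulin-high and condensed-nucleus cell shares, with cell loss under 80%, at 10 µM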;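 also: anti alpha tubulin signal scored within the nucleus-defined area of each cell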
ROMK hit retest: retested hit modulating human ROMK potassium channel. actives 54% (n = 3,000). ROMK thallium flux, fluorescence ratio; stronger effect = lower value. AID 1917. normalized thallium flux (F/F0 slope) at 10 µM. shares compounds with ROMK primary;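 active = Flux at 10 µM at least 3 SD below or above vehicle control mean in one or both replicates; inconclusive = no clear call, values can overlap the other calls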
The depositor's hits bear a star; i = inactive; ? = inconclusive; · = no result given.

SMILES	ROMK primary	HSV augment	b-catenin transl	Insulin prom inh	MT stabilizer	ROMK hit retest
COCCNC(=O)C1CCCN(c2ncccn2)C1 (stereo unspecified)	·	i	1	-90	3	·
Cn1cc(CNC(=O)c2cc(-c3ccccc3)nc3ccc(Br)cc23)cn1	-0.08	i	-1	-88	6	·
CCCS(=O)(=O)N1CCC(C(=O)N2CCC(Cc3ccccc3)CC2)CC1	0.65	i	0	69	4	·
COc1ccccc1Cn1c(=O)c2ccccc2n2c(SCC(=O)N3CCCCC3)nnc12	·	i	-3	·	4	·
C/C(=N\NC(=O)CC1N=C(Cc2ccccc2)NNC1=O)c1ccccc1 (stereo unspecified)	·	i	0	-55	4	·
O=C(Nc1ccccc1)Nc1cccc(C(F)(F)F)c1	-0.58	i	-3	20	2	·
Fc1ccc(N2Cc3ccsc3C=N2)cc1	0.17	i	5	-47	3	·
Fc1cc(NCc2ccccc2)nc(NCc2ccccc2)n1	-5.8*	i	·	7	3	0.05*
Cc1ccc(S(=O)(=O)N2CCCN(c3nc4cc(C)ccc4cc3C#N)CC2)cc1	·	i	-1	-131	4	0.074
C[c-]1[c-](C)[c-](C)[c-](C)[c-]1C.[Fe].c1cc2nccc(N3CCCC3)[c-]2c1 (stereo unspecified)	·	i	-1	·	·	0.048*
O=C(NCc1ccco1)c1cc([N+](=O)[O-])ccc1N1CCCCC1	-0.74	i	2	19	3	·
O=C(O)CCn1c(=S)n(CCC(=O)O)c2ccccc21	·	i	0	·	·	·
CCN1CCCc2cc(CN(CCN3CCOCC3)C(=O)Nc3ccc(C)c(C)c3)ccc21	-3.5*	i	·	50	2	0.056*
c1ccc2c(c1)OCCOCCOCCOCCOCCOc1ccccc1OCCOCCOCCO2	-4.8*	i	·	·	2	0.042*
NC1=NC(c2ccccc2)N=C(Nc2ccccc2)N1 (stereo unspecified)	·	i	4	·	·	·
COc1ccc2[nH]c(C(=O)O)c(NS(=O)(=O)c3ccc(OC)c(OC)c3)c2c1	1.3	i	-3	-29	10	·
O=C(C1=C[C@@H](c2csc3ccccc23)C[C@@H](OCc2ccc(CO)cc2)O1)N1CCN(Cc2ccccc2)CC1	·	i	-4	·	4	·
CC(=N/O)/C(C)=N\NC(=O)c1ccccn1	-3.9*	i	0	-44	3	0.072
CC(C)(C)n1cnc2cc(NCc3cccs3)ccc21	-0.69	i	1	44	3	·
CCC(C)(C)NC(=O)C(c1cccc(OC)c1OC)N(CCC(C)C)C(=O)CCC(=O)Nc1cc(C)on1 (stereo unspecified)	-2.5*	i	0	·	5	0.063*
Cc1ccc(C(=O)c2coc3cc([N+](=O)[O-])c(O)c([N+](=O)[O-])c23)cc1	1.3	i	0	-12	2	·
COc1ccc(Cn2nnnc2C(c2ccc(F)cc2)N2CCN(C3CCCC3)CC2)cc1 (stereo unspecified)	-4.2*	i	1	0	4	0.053*
CCOc1ccc2ncc(S(=O)(=O)c3ccc(C)cc3)c(N3CCC4(CC3)OCCO4)c2c1	·	i	1	·	4	0.063*
COc1ccc2[nH]c(=O)c(CN(CC3CCCO3)C(=O)Nc3ccc(F)cc3)cc2c1 (stereo unspecified)	·	i	·	-25	3	0.061*
CCC(C)NC(=O)CSc1nc2c(sc3ccccc32)c(=O)n1CCCN1CCOCC1 (stereo unspecified)	2.6*	i	·	15	3	0.076
SMILES	ROMK primary	HSV augment	b-catenin transl	Insulin prom inh	MT stabilizer	ROMK hit retest
CC(OC(=O)c1cc(=O)[nH]c2ccccc12)c1ccccc1 (stereo unspecified)	-0.58	i	6	-32	2	·
COc1cc(/C=N/NC(=O)c2ccc(F)cc2)ccc1OC(=O)c1ccco1	0.039	i	·	62	1	·
CCOC(=O)CNC(=O)CCCCCC(=O)NCC(=O)OCC	0.092	i	-7	30	3	0.071
CCN(CC)CCNC(=O)c1ccc(NC(=O)COc2ccccc2F)cc1	1.9*	i	1	·	2	0.079
CC1(C)NC(=O)N(CC(=O)OCC(=O)Nc2cc(S(=O)(=O)N3CCCCC3)ccc2Cl)C1=O	·	i	·	-19	3	·
CCOC(=O)C1=C(C)NC(C)=C(C(=O)OCC)C1c1sccc1C	-5.3*	i	0	·	3	0.048*
O=C(Cn1nc(Cl)nc1Cl)c1cc2ccccc2oc1=O	-6.5*	i	2	·	4	0.049*
COc1ccc(C=O)cc1COc1c(F)c(F)cc(F)c1F	3.9*	i	-1	-3	2	0.091
